Results filed as inconclusive are left out.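 How the source made its calls, unless noted: active means viability increase at or above a cutoff of the median across tested compounds plus 3 SD (cut at about 8.5% in these data, passing the limit was not always enough); inconclusive means some gains above the cutoff, reason not given; inactive means the rest.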
Columns and labels:
[1] = OD615 S. cerevisiae growth inhibition, permissive medium, pilot counter-assay, permissive growth control for S. cerevisiae lifespan shortening project (AID 705;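 active means growth inhibition above 25% in both replicates, a cutoff set 3 SD above the mean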); details: OD615, 24 h, at 10 µM, stronger effect = higher value
Method in brief: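 assay system = Saccharomyces cerevisiae strain carrying genetically modified DeaD replicative-lifespan system | technique = absorbance (optical density) at 615 nm | buffer or medium = permissive raffinose/galactose medium | timing = cells pre-grown 4 h, then 24 h compound exposure, 30 °C humidified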

[2] = Restrictive medium S. cerevisiae growth inhibition, OD615, pilot screen of yeast lifespan reduction project, restrictive growth control (AID 706;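 active means growth inhibition above a set limit, 3 SD over mean compound inhibition, in both replicates, cut at about 43% in these data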;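 further: modified DeaD lifespan yeast strain shifted to restrictive glucose medium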); details: OD615, 48 h, at 10 µM, stronger effect = higher value
Method in brief: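 System: modified S. cerevisiae. Buffer or medium: CSMM-D glucose medium. Incubation: 4 h pre-growth plus 48 h compound exposure, 30 °C. Detection: absorbance (optical density) measured at 615 nm.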

[3] = viability gain of MRP-1-high H69AR cells under doxorubicin, pilot screen, MRP-1 activator project, CellTiter-Glo, duplicate (AID 807); details: H69AR viability with doxorubicin, CellTiter-Glo luminescence; at 10 µM; stronger effect = higher value;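 further: compound pretreatment 18-22 h then 72 h combined with doxorubicin; 0% = doxorubicin alone and 100% = vehicle without doxorubicin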
[4] = growth suppression of beta-catenin knockout HCT116, pilot screen, human colon tumor cells (AID 823;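 active means cell viability at or below a set limit in both duplicate runs, the limit being the all-compound median minus 4 SD, cut at about 23% in these data, passing the limit was not always enough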;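 further: 0% = wells killed by 20 µM Hyamine and 100% = untreated DMSO cell wells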); details: CellTiter-Glo, 60 h, at 10 µM, stronger effect = lower value
[5] = growth suppression of PTEN-deleted HCT116, pilot screen, cell-based, HCT116 clonal line, CellTiter-Glo (AID 824;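 active means viability at or below 27.92% in each of two runs, the all-compound median minus 4 SD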;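 further: 0% = 20 µM Hyamine control and 100% = vehicle cell control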); details: 60 h, at 10 µM, stronger effect = lower value
[6] = inhibitors of the yeast RAM network, pilot screen, dse1pr::URA3 reporter, 5-FOA selection (AID 869;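 active means inhibition over a set limit, the all-compound mean plus 3 SD, in both replicate runs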;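 further: 0% = DMSO wells with no growth and 100% = 10 µM 1-NA-PP1 with full growth; RAM network block rescues cells from 5-FOA so hits raise OD615 growth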); details: S. cerevisiae dse1pr::URA3 5-FOA growth, OD615, 2 d; at 10 µM; stronger effect = higher value; strain carries analog-sensitive mutant Cbk1 kinase
[7] = RAM signaling pathway blockade in yeast – S. cerevisiae, Pdr1DBD-CYC8 efflux-inhibited sensitized strain, primary screen (AID 1298;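 active means RAM network inhibition above 8.4% in each of two replicates, 3 SD over the compound average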;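 further: 0% = DMSO untreated cells without growth and 100% = 10 µM 1-NA-PP1 full growth; higher means more yeast growth rescued from 5-FOA killing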); details: S. cerevisiae cbk1-as DSE1-URA3 strain, 5-FOA growth OD615, 2 d; at 50 µM; stronger effect = higher value

O=C(Nc1ccc(N2CCCC2)c(Cl)c1)c1ccco1
inactive: growth inhibition [1] -2.11% | growth inhibition [2] 8.76% | viability increase [3] 0.68% | viability [4] 91.5% | viability [5] 89.1% | inhibition [6] 1.51% | RAM network inhibition [7] 0.62%

COc1ccc(CCNC(=O)CCn2c(=O)oc3ccccc32)cc1OC
inactive: growth inhibition [1] -6.99% | growth inhibition [2] -12.8% | viability increase [3] -0.1% | viability [4] 105% | viability [5] 97.9% | inhibition [6] 1.47% | RAM network inhibition [7] 1.61%

COc1ccc(C(C)=O)cc1CSc1nnc(C)s1
inactive: growth inhibition [1] -9.51% | growth inhibition [2] -8.14% | viability increase [3] -2.37% | viability [4] 96.5% | viability [5] 96.8% | inhibition [6] -0.565% | RAM network inhibition [7] 0.11%

COc1cc(NC(=O)C2CCC(CNc3c(N4CCCCC4)c(=O)c3=O)CC2)cc(OC)c1 (stereo not drawn)
inactive: growth inhibition [1] 0.52% | growth inhibition [2] -2.35% | viability increase [3] -0.71% | viability [4] 95.2% | viability [5] 95.9% | inhibition [6] 1.79% | RAM network inhibition [7] 5.55%

Cc1nn(C)c(C)c1S(=O)(=O)N(CC(=O)Nc1ccc2c(c1)OCO2)c1ccc(C(C)C)cc1
inactive: growth inhibition [1] -19.5% | growth inhibition [2] -7.85% | viability increase [3] -2.38% | viability [4] 102% | viability [5] 99.4% | inhibition [6] 2.36% | RAM network inhibition [7] 2.62%

CC(Oc1ccc(Cl)cc1Cl)C(=O)NCCN1CCOCC1 (stereo not drawn)
inactive: growth inhibition [1] -8.7% | growth inhibition [2] 4.87% | viability increase [3] -2.33% | viability [4] 100% | viability [5] 97.5% | inhibition [6] -0.29% | RAM network inhibition [7] 1.53%

Cc1[nH]c2ccccc2c1SCCN
inactive: growth inhibition [1] -9.76% | growth inhibition [2] -12.4% | viability increase [3] -5.96% | viability [4] 73.9% | viability [5] 62.9% | inhibition [6] 2.34% | RAM network inhibition [7] 1.7%

CC1CC(C)CN(S(=O)(=O)c2ccc(NC(=O)C3COc4ccccc4O3)cc2)C1 (stereo not drawn)
inactive: growth inhibition [1] -14.1% | growth inhibition [2] -24.7% | viability increase [3] -7.35% | viability [4] 53.9% | viability [5] 54.7% | inhibition [6] 3.38% | RAM network inhibition [7] 2.76%

CCc1ccc(N2CCN(C(=O)c3ccc(OC)c(OC)c3)CC2)cc1
inactive: growth inhibition [1] -15.2% | growth inhibition [2] -8.32% | viability increase [3] 2.36% | viability [4] 57.3% | viability [5] 79% | inhibition [6] 0.975% | RAM network inhibition [7] 2.51%

O=CN1CCN(C(C(=O)NC2CCCC2)c2ccc(Cl)cc2)CC1 (stereo not drawn)
inactive: growth inhibition [1] -7.98% | growth inhibition [2] 4.62% | viability increase [3] -1.14% | viability [4] 86.2% | viability [5] 88.5% | inhibition [6] 0.795% | RAM network inhibition [7] 2.38%

COc1ccc(C2CC(c3c(Cl)cccc3Cl)n3nc(N)nc3N2)cc1 (stereo not drawn)
inactive: growth inhibition [1] -6.17% | growth inhibition [2] 5.1% | viability increase [3] -1.64% | viability [4] 95.3% | viability [5] 88.1% | inhibition [6] 2.57% | RAM network inhibition [7] 6.67%

Cc1cc(Nc2cccc(F)c2)n2ncnc2n1
inactive: growth inhibition [1] -0.15% | growth inhibition [2] 12.3% | viability increase [3] 0% | viability [4] 101% | viability [5] 106% | inhibition [6] 1.23% | RAM network inhibition [7] 0.16%

Cc1ccc(S(=O)(=O)c2nc(S(C)(=O)=O)sc2N(C)C)cc1
inactive: growth inhibition [1] 0.44% | growth inhibition [2] -4.42% | viability increase [3] -5.6% | viability [4] 86% | viability [5] 86.9% | inhibition [6] 0.565% | RAM network inhibition [7] 2.51%

COc1ccc(-n2c(Cc3cc(=O)[nH]c(=O)[nH]3)nnc2SCC(=O)N2CCCC2)cc1
inactive: growth inhibition [1] -4.92% | growth inhibition [2] -0.375% | viability increase [3] 0.36% | viability [4] 101% | viability [5] 97.9% | inhibition [6] 0.805% | RAM network inhibition [7] 0.42%

Cc1ccccc1NC(=O)CN(C)S(=O)(=O)c1cccc2cccnc12
inactive: growth inhibition [1] -2.9% | growth inhibition [2] -1.7% | viability increase [3] -0.34% | viability [4] 105% | viability [5] 95.7% | inhibition [6] 1.74% | RAM network inhibition [7] 2.49%

CCOC(=O)C1CCN(C(=O)CN(c2cccc(OC)c2)S(=O)(=O)c2ccccc2)CC1
inactive: growth inhibition [1] -4.73% | growth inhibition [2] -0.62% | viability increase [3] -3.2% | viability [4] 92.9% | viability [5] 87.2% | inhibition [6] -0.74% | RAM network inhibition [7] 1.79%

C=CCSc1nc2ccccc2c(=O)[nH]1
inactive: growth inhibition [1] -16.1% | growth inhibition [2] -8.26% | viability increase [3] -0.8% | viability [4] 105% | viability [5] 95.2% | inhibition [6] 2.91% | RAM network inhibition [7] 0.79%

CCC1CCCCN1Cc1nc2c(c(=O)n(C)c(=O)n2C)n1Cc1ccccc1 (stereo not drawn)
inactive: growth inhibition [1] 6.88% | growth inhibition [2] -0.26% | viability increase [3] 3.7% | viability [4] 75.3% | viability [5] 74.4% | inhibition [6] 2.1% | RAM network inhibition [7] 2.14%

O=C1c2ccccc2NC(c2ccc3c(c2)OCCO3)N1c1ccc2c(c1)OCCO2 (stereo not drawn)
inactive: growth inhibition [1] -5.15% | growth inhibition [2] 6.69% | viability increase [3] -2.17% | viability [4] 90.5% | viability [5] 79.5% | inhibition [6] 0.615% | RAM network inhibition [7] 0.98%

O=C(O)c1ccccc1SC1CC(=O)N(C2CCCCC2)C1=O (stereo not drawn)
inactive: growth inhibition [1] -14.3% | growth inhibition [2] -1.75% | viability increase [3] -2.78% | viability [4] 90.7% | viability [5] 94.3% | inhibition [6] 1.17% | RAM network inhibition [7] 1.06%

COc1ccc(CNC(=O)C2CCN(S(=O)(=O)c3cccc4cccnc34)CC2)cc1
inactive: growth inhibition [1] -9.14% | growth inhibition [2] 3.15% | viability increase [3] 0.11% | viability [4] 99.9% | viability [5] 92.2% | inhibition [6] 2.6% | RAM network inhibition [7] 2.66%

Cc1cccc(C)c1Nc1nc2ccccc2o1
inactive: growth inhibition [1] -7.32% | growth inhibition [2] 11.5% | viability increase [3] -0.76% | viability [4] 93.3% | viability [5] 94.3% | inhibition [6] 1.97% | RAM network inhibition [7] -0.32%

COc1ccc(-n2nnc3c(=O)n(CC(=O)N4CCCCC4)cnc32)cc1
inactive: growth inhibition [1] -0.235% | growth inhibition [2] 4.3% | viability increase [3] -0.73% | viability [4] 96.1% | viability [5] 94.6% | inhibition [6] 0.975% | RAM network inhibition [7] -0.05%

CCOC1CCCCC1NS(=O)(=O)c1ccc(Cl)cc1 (stereo not drawn)
inactive: growth inhibition [1] -3.5% | growth inhibition [2] 1.71% | viability increase [3] -3.23% | viability [4] 99.3% | viability [5] 91.7% | inhibition [6] 1.5% | RAM network inhibition [7] 2.71%

— PubChem BioAssay
